Measured values taken from ChEMBL document CHEMBL4257470, “Rational design and characterization of a DNA/HDAC dual-targeting inhibitor containing nitrogen mustard and 2-aminobenzamide moieties” (Medchemcomm, 2018).
pIC50: −log10 of the molar value. Each block holds one compound with its values, some of them ahead of it. Active and inactive are the calls of the source. The rule behind the calls is not given here.

Tests used:
[1] = target: Histone deacetylase (Homo sapiens) (UniProt Q13547+O15379+Q9UBN7+Q92769+Q9UQL6+Q8WUI4+Q9BY41+Q96DB2+P56524+Q9UKV0+Q969S8); test: Inhibition of HDAC in human HeLa cell nuclear extracts at 0.1 to 10000 uM using FLUOR DE LYS-Green as substrate after 1 hr by fluorescence assay; type: protein assay
How it was run: (§1)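 Enzyme preincubated with a concentration series of inhibitor; Fluor de Lys-Green substrate equilibrated at 37 °C for 5 min, then added to start the reaction. Incubated 1 h at 37 °C, stopped with developer for 10 min at 25 °C, fluorescence read at ex 360/em 460 nm. Activity taken as percent of control; IC50 by regression of dose–inhibition data.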

Histone deacetylase 1 = Histone deacetylase 1 (Homo sapiens, UniProt Q13547); test: Inhibition of recombinant human HDAC1 using FLUOR DE LYS SIRT1 deacetylase substrate after 1 hr by fluorescence assay
How it was run: (§2)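 Each isoform kit run with the enzyme preincubated with a concentration series of inhibitor, and substrate added after 5 min equilibration at 37 °C. Reaction ran 1 h at 37 °C, was stopped with developer for 10 min at 25 °C, and fluorescence was read at ex 360/em 460 nm. Activity taken as percent of control; IC50 by regression of dose–inhibition data.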

Histone deacetylase 2 = Histone deacetylase 2 (Homo sapiens, UniProt Q92769); test: Inhibition of recombinant human HDAC2 using FLUOR DE LYS-Green as substrate after 1 hr by fluorescence assay; how it was run: as §1
[2] = target: Histone deacetylase 3/NCoR1 (Homo sapiens, UniProt O15379); test: Inhibition of recombinant human HDAC3/NCOR1 using FLUOR DE LYS SIRT1 deacetylase substrate after 1 hr by fluorescence assay; type: protein-complex assay; how it was run: as §2
Histone deacetylase 8 = target: T1, Histone deacetylase 8 (Homo sapiens, UniProt Q9BY41); test: Inhibition of recombinant human HDAC8 using FLUOR DE LYS as substrate after 1 hr by fluorescence assay; how it was run: as §2
T1 sequence (Q9BY41 whole entry): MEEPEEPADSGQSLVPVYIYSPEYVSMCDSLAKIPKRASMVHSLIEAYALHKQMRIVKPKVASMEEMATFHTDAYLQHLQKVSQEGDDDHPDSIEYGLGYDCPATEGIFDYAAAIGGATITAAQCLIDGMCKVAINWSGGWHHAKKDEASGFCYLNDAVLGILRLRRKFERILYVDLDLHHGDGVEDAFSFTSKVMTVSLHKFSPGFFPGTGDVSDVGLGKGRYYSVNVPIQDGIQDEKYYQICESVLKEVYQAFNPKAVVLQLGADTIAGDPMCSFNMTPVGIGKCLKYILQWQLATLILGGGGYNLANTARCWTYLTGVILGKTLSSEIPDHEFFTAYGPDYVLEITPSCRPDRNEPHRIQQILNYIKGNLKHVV

[3] = target: T2, Protein deacetylase HDAC6 (Homo sapiens, UniProt Q9UBN7); test: Inhibition of recombinant human HDAC6 using FLUOR DE LYS SIRT1, deacetylase as substrate after 1 hr by fluorescence assay; how it was run: as §2
T2 sequence (Q9UBN7 whole entry): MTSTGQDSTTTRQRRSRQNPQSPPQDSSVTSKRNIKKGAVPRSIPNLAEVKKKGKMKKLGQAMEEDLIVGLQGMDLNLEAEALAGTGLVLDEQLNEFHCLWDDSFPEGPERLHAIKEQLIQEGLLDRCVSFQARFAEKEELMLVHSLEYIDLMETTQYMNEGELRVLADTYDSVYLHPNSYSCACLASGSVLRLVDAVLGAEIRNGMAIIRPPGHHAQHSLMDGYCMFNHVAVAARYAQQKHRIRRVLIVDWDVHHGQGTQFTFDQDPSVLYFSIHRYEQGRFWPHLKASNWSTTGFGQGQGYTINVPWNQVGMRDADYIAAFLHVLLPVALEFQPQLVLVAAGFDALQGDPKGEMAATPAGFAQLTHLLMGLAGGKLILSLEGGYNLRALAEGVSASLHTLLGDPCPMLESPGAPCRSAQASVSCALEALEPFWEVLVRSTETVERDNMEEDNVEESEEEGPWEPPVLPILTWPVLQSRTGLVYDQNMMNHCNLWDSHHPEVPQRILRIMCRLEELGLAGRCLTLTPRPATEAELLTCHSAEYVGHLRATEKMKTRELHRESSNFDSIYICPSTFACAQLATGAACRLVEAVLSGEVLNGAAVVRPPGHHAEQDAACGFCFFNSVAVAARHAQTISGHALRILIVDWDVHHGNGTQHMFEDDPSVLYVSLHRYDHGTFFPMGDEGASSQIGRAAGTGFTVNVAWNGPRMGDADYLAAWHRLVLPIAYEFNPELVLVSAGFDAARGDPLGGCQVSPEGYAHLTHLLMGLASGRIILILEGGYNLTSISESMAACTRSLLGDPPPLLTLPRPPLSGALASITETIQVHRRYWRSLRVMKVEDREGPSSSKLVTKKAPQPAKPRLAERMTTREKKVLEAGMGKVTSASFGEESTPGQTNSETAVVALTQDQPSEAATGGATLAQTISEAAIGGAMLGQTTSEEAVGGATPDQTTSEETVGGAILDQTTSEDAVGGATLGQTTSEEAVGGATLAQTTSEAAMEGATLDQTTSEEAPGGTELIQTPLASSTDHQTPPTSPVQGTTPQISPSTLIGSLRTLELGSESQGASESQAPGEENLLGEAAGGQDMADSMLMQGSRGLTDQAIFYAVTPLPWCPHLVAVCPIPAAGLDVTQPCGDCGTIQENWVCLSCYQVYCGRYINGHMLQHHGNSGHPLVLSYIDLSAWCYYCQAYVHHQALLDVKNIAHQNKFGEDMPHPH

[4] = Induction of DNA damage in human A375 cells assessed as phosphorylation of H2AX at Ser139 residues at 8 uM after 48 hrs relative to control; type: functional
How it was run: (§3)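 A375 cells seeded 7000 per well, treated next day for 48 h. Whole-cell γH2AX (Ser139) immunoassay read by absorbance, normalised to cell number and expressed as percent of untreated control; mean ± SD, n = 3; t-test.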

[5] = Induction of DNA damage in human A375 cells assessed as phosphorylation of H2AX at Ser139 residues at 16 uM after 48 hrs relative to control; type: functional; how it was run: as §3
A549 = test: Antiproliferative activity against human A549 cells after 72 hrs CCK8 assay; type: functional, cell-based; settings: A549, 72 h
A-375 [6] = test: Antiproliferative activity against human A375 cells after 72 hrs CCK8 assay; type: functional, cell-based; settings: A-375, 72 h
SMMC-7721 = test: Antiproliferative activity against human SMMC7721 cells after 72 hrs CCK8 assay; type: functional, cell-based; settings: SMMC-7721, 72 h
How it was run: (§4)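 Cells grown in RPMI1640 with 10% FBS, 1% penicillin/streptomycin, 37 °C, 5% CO2; log-phase cells seeded 3000–4000 per well, dosed after 12 h with a concentration series or solvent control for 72 h. CCK-8 added for 1 h, absorbance at 450 nm; IC50 from percent growth versus untreated control; mean of three experiments.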

HepG2 = test: Antiproliferative activity against human HepG2 cells after 72 hrs CCK8 assay; type: functional, cell-based; settings: HepG2, 72 h
NCI-H1299 = test: Antiproliferative activity against human H1299 cells after 72 hrs CCK8 assay; type: functional, cell-based; settings: NCI-H1299, 72 h
NCI-H460 = test: Antiproliferative activity against human H460 cells after 72 hrs CCK8 assay; type: functional, cell-based; settings: NCI-H460, 72 h; how it was run: as §4
A-375 [7] = test: Anticlonogenic activity against human A375 cells after 7 days by crystal violet staining based assay; type: functional, cell-based
How it was run: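 A375 cells seeded at 3000 per well, treated after 24 h with compound or DMSO; after 7 days colonies fixed in 3.7% formaldehyde and stained with 0.1% crystal violet.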

A-375 [8] = test: Induction of apoptosis in human A375 cells after 72 hrs by Alexa Fluor 488 Annexin/propidium iodide staining-based flow cytometric analysis; type: functional, cell-based
A-375 [9] = test: Induction of apoptosis in human A375 cells assessed as early apoptotic cells at 2 uM after 72 hrs by Alexa Fluor 488 Annexin/propidium iodide staining-based flow cytometric analysis (reference value: 2.07%); type: functional
A-375 [10] = test: Induction of apoptosis in human A375 cells assessed as late apoptotic cells at 2 uM after 72 hrs by Alexa Fluor 488 Annexin/propidium iodide staining-based flow cytometric analysis (reference value: 10.22%); type: functional
A-375 [11] = test: Induction of apoptosis in human A375 cells assessed as necrotic cells at 2 uM after 72 hrs by Alexa Fluor 488 Annexin/propidium iodide staining-based flow cytometric analysis (reference value: 1.64%); type: functional
A-375 [12] = test: Induction of apoptosis in human A375 cells assessed as viable cells at 2 uM after 72 hrs by Alexa Fluor 488 Annexin/propidium iodide staining-based flow cytometric analysis (reference value: 86.07%); type: functional; settings: A-375, 72 h, read-out: Activity
A-375 [13] = test: Induction of apoptosis in human A375 cells assessed as early apoptotic cells at 8 uM after 72 hrs by Alexa Fluor 488 Annexin/propidium iodide staining-based flow cytometric analysis (reference value: 2.07%); type: functional
A-375 [14] = test: Induction of apoptosis in human A375 cells assessed as late apoptotic cells at 8 uM after 72 hrs by Alexa Fluor 488 Annexin/propidium iodide staining-based flow cytometric analysis (reference value: 10.22%); type: functional
A-375 [15] = test: Induction of apoptosis in human A375 cells assessed as necrotic cells at 8 uM after 72 hrs by Alexa Fluor 488 Annexin/propidium iodide staining-based flow cytometric analysis (reference value: 1.64%); type: functional
A-375 [16] = test: Induction of apoptosis in human A375 cells assessed as viable cells at 8 uM after 72 hrs by Alexa Fluor 488 Annexin/propidium iodide staining-based flow cytometric analysis (reference value: 86.07%); type: functional; settings: A-375, 72 h, read-out: Activity
A-375 [17] = test: Induction of apoptosis in human A375 cells assessed as early apoptotic cells at 16 uM after 72 hrs by Alexa Fluor 488 Annexin/propidium iodide staining-based flow cytometric analysis (reference value: 2.07%); type: functional
A-375 [18] = test: Induction of apoptosis in human A375 cells assessed as late apoptotic cells at 16 uM after 72 hrs by Alexa Fluor 488 Annexin/propidium iodide staining-based flow cytometric analysis (reference value: 10.22%); type: functional
A-375 [19] = test: Induction of apoptosis in human A375 cells assessed as necrotic cells at 16 uM after 72 hrs by Alexa Fluor 488 Annexin/propidium iodide staining-based flow cytometric analysis (reference value: 1.64%); type: functional
A-375 [20] = test: Induction of apoptosis in human A375 cells assessed as viable cells at 16 uM after 72 hrs by Alexa Fluor 488 Annexin/propidium iodide staining-based flow cytometric analysis (reference value: 86.07%); type: functional; settings: A-375, 72 h, read-out: Activity
A-375 [21] = test: Cell cycle arrest in human A375 cells assessed as accumulation at G2/M phase at 8 uM after 72 hrs by propidium iodide/RNase staining based flow cytometric analysis relative to control; type: functional
How it was run: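 A375 cells (1.6 × 10^5 per well) plated 12 h, then treated with compound or DMSO for 72 h. Cells fixed overnight in 70% ethanol in phosphate buffer at –20 °C, stained 30 min at room temperature with RNase:PI (1:9). DNA content read by flow cytometry.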

Sequence of Histone deacetylase 3/NCoR1 (O15379 whole entry): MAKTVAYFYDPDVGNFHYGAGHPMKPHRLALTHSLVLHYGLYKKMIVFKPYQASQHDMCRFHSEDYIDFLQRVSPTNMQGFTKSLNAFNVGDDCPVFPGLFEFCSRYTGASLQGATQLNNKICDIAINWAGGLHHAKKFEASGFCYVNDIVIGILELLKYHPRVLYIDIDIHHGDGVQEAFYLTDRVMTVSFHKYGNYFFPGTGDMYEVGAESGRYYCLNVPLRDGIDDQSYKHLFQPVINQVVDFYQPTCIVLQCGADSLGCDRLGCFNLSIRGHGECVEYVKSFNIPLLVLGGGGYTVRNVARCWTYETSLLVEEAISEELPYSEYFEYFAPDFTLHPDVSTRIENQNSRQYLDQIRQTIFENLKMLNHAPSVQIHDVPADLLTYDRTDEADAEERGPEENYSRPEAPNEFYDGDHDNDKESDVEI
Sequence of Histone deacetylase 3/NCoR1 (O75376 whole entry, further chain): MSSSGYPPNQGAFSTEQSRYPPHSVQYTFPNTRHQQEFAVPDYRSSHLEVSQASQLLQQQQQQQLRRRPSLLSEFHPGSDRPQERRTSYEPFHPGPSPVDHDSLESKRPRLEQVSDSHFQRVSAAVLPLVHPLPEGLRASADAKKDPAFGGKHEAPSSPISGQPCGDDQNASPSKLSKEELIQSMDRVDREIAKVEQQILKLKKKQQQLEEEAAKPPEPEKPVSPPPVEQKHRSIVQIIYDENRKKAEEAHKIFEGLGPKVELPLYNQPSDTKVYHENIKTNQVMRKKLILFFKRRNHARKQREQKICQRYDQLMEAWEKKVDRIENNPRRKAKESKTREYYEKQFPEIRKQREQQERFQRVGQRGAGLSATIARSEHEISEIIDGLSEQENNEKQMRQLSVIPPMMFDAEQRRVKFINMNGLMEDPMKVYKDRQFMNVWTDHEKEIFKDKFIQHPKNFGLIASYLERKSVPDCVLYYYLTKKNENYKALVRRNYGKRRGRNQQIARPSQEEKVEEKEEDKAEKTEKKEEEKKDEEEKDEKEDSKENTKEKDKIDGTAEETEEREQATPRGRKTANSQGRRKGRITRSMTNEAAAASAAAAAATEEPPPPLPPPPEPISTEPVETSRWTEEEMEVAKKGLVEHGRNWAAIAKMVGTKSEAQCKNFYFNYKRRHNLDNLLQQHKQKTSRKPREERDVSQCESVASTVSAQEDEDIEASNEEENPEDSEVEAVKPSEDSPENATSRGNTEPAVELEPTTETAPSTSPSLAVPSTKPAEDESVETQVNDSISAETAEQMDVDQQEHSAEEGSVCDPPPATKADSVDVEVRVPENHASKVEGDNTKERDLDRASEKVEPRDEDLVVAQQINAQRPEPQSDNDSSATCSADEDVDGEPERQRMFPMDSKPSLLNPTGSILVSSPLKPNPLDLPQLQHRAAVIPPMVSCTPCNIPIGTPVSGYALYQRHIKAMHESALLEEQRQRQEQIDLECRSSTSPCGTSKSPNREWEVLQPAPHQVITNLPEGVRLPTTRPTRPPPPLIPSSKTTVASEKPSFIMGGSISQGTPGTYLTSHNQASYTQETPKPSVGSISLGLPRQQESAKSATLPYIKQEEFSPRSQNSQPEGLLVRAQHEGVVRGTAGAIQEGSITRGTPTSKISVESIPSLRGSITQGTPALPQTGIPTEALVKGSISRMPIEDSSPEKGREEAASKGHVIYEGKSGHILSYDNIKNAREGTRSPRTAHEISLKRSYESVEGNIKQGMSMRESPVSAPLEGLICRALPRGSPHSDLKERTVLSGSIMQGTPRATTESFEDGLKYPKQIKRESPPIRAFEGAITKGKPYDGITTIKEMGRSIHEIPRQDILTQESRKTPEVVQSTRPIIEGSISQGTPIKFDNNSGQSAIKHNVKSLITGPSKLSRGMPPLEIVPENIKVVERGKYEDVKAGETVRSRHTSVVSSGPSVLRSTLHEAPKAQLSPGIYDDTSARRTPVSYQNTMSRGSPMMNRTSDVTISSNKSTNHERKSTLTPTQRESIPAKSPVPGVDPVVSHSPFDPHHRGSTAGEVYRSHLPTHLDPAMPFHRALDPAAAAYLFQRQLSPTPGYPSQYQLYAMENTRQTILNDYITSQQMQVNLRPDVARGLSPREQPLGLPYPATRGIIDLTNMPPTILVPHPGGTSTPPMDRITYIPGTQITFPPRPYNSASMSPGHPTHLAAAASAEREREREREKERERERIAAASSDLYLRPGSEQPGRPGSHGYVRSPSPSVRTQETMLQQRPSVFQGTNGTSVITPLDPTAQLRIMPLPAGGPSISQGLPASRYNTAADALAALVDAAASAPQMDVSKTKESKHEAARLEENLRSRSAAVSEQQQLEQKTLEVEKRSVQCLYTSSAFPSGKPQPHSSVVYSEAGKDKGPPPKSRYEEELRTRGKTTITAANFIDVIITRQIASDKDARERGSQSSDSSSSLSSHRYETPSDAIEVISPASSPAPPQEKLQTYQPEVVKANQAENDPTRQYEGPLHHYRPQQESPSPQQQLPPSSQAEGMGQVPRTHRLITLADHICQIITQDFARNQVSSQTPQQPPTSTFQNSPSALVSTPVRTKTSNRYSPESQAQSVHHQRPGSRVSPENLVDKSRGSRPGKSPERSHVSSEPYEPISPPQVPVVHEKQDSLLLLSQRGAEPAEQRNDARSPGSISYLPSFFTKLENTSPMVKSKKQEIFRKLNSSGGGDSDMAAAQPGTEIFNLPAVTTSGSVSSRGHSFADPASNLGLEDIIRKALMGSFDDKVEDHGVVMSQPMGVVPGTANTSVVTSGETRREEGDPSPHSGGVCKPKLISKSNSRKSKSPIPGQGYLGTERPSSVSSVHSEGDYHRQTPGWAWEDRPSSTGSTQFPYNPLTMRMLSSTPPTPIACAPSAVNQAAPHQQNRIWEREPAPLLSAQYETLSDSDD
Sequence of Histone deacetylase 1 (Q13547 whole entry, canonical isoform): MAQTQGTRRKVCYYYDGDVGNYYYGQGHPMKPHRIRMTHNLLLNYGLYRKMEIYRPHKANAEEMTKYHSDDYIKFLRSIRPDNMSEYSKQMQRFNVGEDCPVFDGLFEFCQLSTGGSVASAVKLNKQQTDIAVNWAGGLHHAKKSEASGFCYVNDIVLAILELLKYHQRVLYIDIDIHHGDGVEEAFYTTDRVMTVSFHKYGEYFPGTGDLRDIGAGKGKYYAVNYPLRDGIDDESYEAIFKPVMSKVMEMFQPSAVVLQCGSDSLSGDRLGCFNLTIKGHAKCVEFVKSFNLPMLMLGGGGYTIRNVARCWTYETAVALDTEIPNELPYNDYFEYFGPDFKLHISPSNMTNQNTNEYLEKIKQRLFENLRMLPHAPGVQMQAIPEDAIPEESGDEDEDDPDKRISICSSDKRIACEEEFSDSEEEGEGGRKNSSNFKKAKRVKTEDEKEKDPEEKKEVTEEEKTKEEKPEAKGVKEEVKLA
Sequence of Histone deacetylase 2 (Q92769 whole entry): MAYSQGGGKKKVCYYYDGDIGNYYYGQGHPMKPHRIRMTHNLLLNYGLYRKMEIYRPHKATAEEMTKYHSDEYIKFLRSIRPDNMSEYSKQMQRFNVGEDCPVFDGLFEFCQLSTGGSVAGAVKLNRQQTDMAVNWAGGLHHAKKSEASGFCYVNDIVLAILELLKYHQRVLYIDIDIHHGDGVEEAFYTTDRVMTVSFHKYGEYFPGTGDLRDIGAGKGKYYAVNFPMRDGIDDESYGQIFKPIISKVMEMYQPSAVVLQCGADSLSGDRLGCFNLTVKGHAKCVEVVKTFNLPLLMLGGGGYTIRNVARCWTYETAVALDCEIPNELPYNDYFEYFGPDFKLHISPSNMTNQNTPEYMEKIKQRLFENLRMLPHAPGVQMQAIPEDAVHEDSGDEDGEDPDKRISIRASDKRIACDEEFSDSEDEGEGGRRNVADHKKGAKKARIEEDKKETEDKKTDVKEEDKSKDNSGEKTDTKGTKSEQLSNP

SMILES: Nc1ccccc1NC(=O)CCCc1ccc(N(CCCl)CCCl)cc1
inhibition [1]: Active
pIC50 (Histone deacetylase 1): < 3.80
pIC50 (Histone deacetylase 2): 4.48
pIC50 [2]: 5.02
pIC50 (Histone deacetylase 8): 4.12
pIC50 [3]: < 3.80
Activity [4]: 159%
Activity [5]: 213.3%
pIC50 (A549): 5.21
pIC50 (A-375 [6]): 5.21
pIC50 (SMMC-7721): 5.40
pIC50 (HepG2): 4.85
pIC50 (NCI-H1299): 5.26
pIC50 (NCI-H460): 5.51
Activity (A-375 [7]): Dose-dependent effect
Activity (A-375 [8]): Dose-dependent effect
Activity (A-375 [9]): 5.76%
Activity (A-375 [10]): 11.63%
Activity (A-375 [11]): 2.77%
viability at 2 µM (A-375 [12]): 79.8%
Activity (A-375 [13]): 7.39%
Activity (A-375 [14]): 42.54%
Activity (A-375 [15]): 12.05%
viability at 8 µM (A-375 [16]): 38%
Activity (A-375 [17]): 12.31%
Activity (A-375 [18]): 48.69%
Activity (A-375 [19]): 3.78%
viability at 16 µM (A-375 [20]): 35.2%
Activity (A-375 [21]): 79.2%

SMILES: O=C(O)CCCc1ccc(N(CCCl)CCCl)cc1 [CHLORAMBUCIL]
Activity [4]: 128.9%
Activity [5]: 128.6%
pIC50 (SMMC-7721): 3.79
pIC50 (NCI-H1299): 3.93
pIC50 (NCI-H460): 4.54
Activity (A-375 [9]): 1.62%
Activity (A-375 [10]): 6.95%
Activity (A-375 [11]): 1.36%
viability at 2 µM (A-375 [12]): 90.1%
Activity (A-375 [13]): 2.11%
Activity (A-375 [14]): 8.41%
Activity (A-375 [15]): 2.34%
viability at 8 µM (A-375 [16]): 87.1%
Activity (A-375 [17]): 4.21%
Activity (A-375 [18]): 18.21%
Activity (A-375 [19]): 6.44%
viability at 16 µM (A-375 [20]): 71.1%
Activity (A-375 [21]): 47.6%

pIC50 (SMMC-7721): 4.77
pIC50 (NCI-H460): 5.01
SMILES: CC(=O)Nc1ccc(C(=O)Nc2ccccc2N)cc1 [TACEDINALINE]
Activity [4]: 104.5%
Activity [5]: 118.8%
Activity (A-375 [9]): 9.54%
Activity (A-375 [10]): 11.03%
Activity (A-375 [11]): 1.04%
viability at 2 µM (A-375 [12]): 78.4%
Activity (A-375 [13]): 19.04%
Activity (A-375 [14]): 9.09%
Activity (A-375 [15]): 0.71%
viability at 8 µM (A-375 [16]): 70.4%
Activity (A-375 [17]): 36.31%
Activity (A-375 [18]): 26.71%
Activity (A-375 [19]): 1.01%
viability at 16 µM (A-375 [20]): 36%
Activity (A-375 [21]): 10.8%
